One data set has as its system Nucleic Acid. Kind of data set: Binding affinity to supercoiled Escherichia coli pET-15b DNA after 30 mins by agarose gel electrophoresis assay. It is filed as nucleic-acid assay. The method in brief:
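Nonspecific DNA binding: compounds diluted to 1 mg/mL in DMSO with 0.4% ethanolamine, then added 1:10 (final 100 μg/mL) to 100 ng supercoiled pET-15b plasmid in 20 mM Hepes pH 7.6, 10 mM ammonium sulfate, 30 mM KCl, 1 mM EDTA, 0.2% polysorbate-20; 30 min room temperature; 0.8% agarose gel, ethidium bromide stain; migration shift scored; vehicle control.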

A further data set concerns J774.A1. The data set is described as follows: Cytotoxicity against mouse J774A1 cells assessed as LDH release at 50 ug/mL after 18 hrs by colorimetric assay. The format is cell-based. The settings on record: j774.a1, 18 h. Background: LDH in the medium is a marker of cell lysis.

In general, IC50 refers to the concentration at which inhibition is half-maximal. Take `CN1CCN(CCOc2cc3nc(-c4ccc(NC(=O)/C=C/c5ccc(F)cc5)cc4)n(O)c3cc2[N+](=O)[O-])CC1`: the IC50 in the data set with Nucleic Acid stood at 3.1 µM. Moreover, the Activity entry in the data set on J774.A1 is “Non-toxic”.

For `CN(C)CCN(C)c1cc2nc(-c3ccc(NC(=O)/C=C/c4ccc(F)cc4)cc3)n(O)c2cc1[N+](=O)[O-]`, in the data set with Nucleic Acid, the IC50 was determined as 3.3 µM. Further, the Activity entry in the data set with J774.A1 was “Non-toxic”.

Source of the values: ChEMBL document CHEMBL1155196, “N-hydroxybenzimidazole inhibitors of the transcription factor LcrF in Yersinia: novel antivirulence agents” (J Med Chem, 2009).
